Source: ChEMBL document CHEMBL3045515, “Insecticidal benzoylphenylurea-S-carbamate: a new propesticide with two effects of both benzoylphenylureas and carbamates” (2007)

What was measured:
Type in all cases: functional
Mythimna separata [1] = assay: Larvicidal activity against Mythimna separata (Oriental armyworm ) in compound treated corn leaves at 0.5 mg/L at 25 +/- 1 degC measured after 4 days
Summary of the method: (§1)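 Foliar-application assay on laboratory-reared Oriental armyworm (Mythimna (Pseudaletia) separata), run at 25 ± 1 °C. Larvae were scored dead or alive, and mortality was corrected by Abbott's formula on a 0–100% scale, where 0 = no activity and 100 = total kill. Bioassays were repeated as statistics required.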

Mythimna separata [2] = assay: Larvicidal activity against Mythimna separata (Oriental armyworm) in compound treated corn leaves at 1 mg/L at 25 +/- 1 degC measured after 4 days; summary of the method: as §1
Mythimna separata [3] = assay: (§2) Larvicidal activity against Mythimna separata (Oriental armyworm) in compound treated corn leaves at […] at 25 +/- 1 degC measured after 4 days
Mythimna separata [4] = assay: Larvicidal activity against Mythimna separata (Oriental armyworm) in compound treated corn leaves at 10 mg/L at 25 +/- 1 degC measured after 4 days
Mythimna separata [5] = assay: Larvicidal activity against Mythimna separata (Oriental armyworm) in compound treated corn leaves at 100 mg/L at 25 +/- 1 degC measured after 4 days
Mythimna separata [6] = assay: Larvicidal activity against Mythimna separata (Oriental armyworm) in compound treated corn leaves at 5 mg/L at 25 +/- 1 degC measured after 4 days
Mythimna separata [7] = assay: as §2; remark: listed apart in the source
Mythimna separata [8] = assay: Larvicidal activity against Mythimna separata (Oriental armyworm) in compound treated corn leaves at 50 mg/L at 25 +/- 1 degC measured after 4 days; summary of the method: as §1
Mythimna separata [9] = assay: Larvicidal activity against Mythimna separata (Oriental armyworm) in compound treated corn leaves at 25 mg/L at 25 +/- 1 degC measured after 4 days

In the case of O=C(NC(=O)c1c(F)cccc1F)Nc1ccc(Cl)cc1 [DIFLUBENZURON], the Activity (Mythimna separata [1]) is reported as 100%, the Activity (Mythimna separata [2]) is reported as 100% and the Activity (Mythimna separata [3]) is reported as 100%. The Activity (Mythimna separata [4]) was 100%, the Activity (Mythimna separata [5]) was 0% and the Activity (Mythimna separata [6]) was 100%. The Activity (Mythimna separata [7]) was 45%, the Activity (Mythimna separata [8]) was 100% and the Activity (Mythimna separata [9]) was 100%.

In the case of CNC(=O)ON=C(C)SC [METHOMYL], the Activity (Mythimna separata [3]) is reported as 0%, the Activity (Mythimna separata [4]) is reported as 100% and the Activity (Mythimna separata [5]) is reported as 100%. For the same molecule, the Activity (Mythimna separata [6]) was 62%.

Work on Cc1cccc(OC(=O)N(C)SN(C(=O)NC(=O)c2c(F)cccc2F)c2ccc(C(F)(F)F)cc2)c1 [Penfluron-S-MTMC] yielded an Activity (Mythimna separata [1]) of 95%, an Activity (Mythimna separata [2]) of 100% and an Activity (Mythimna separata [3]) of 100%. It also gave an Activity (Mythimna separata [4]) of 100%, an Activity (Mythimna separata [6]) of 100% and an Activity (Mythimna separata [7]) of 15%. It also gave an Activity (Mythimna separata [8]) of 100% and an Activity (Mythimna separata [9]) of 100%.

In the case of O=C(NC(=O)c1ccccc1Cl)Nc1ccc(OC(F)(F)F)cc1 [TRIFLUMURON], the Activity (Mythimna separata [1]) is reported as 40%, the Activity (Mythimna separata [2]) is reported as 95% and the Activity (Mythimna separata [3]) is reported as 100%. It also gave an Activity (Mythimna separata [4]) of 100%, an Activity (Mythimna separata [5]) of 0% and an Activity (Mythimna separata [6]) of 100%. It also gave an Activity (Mythimna separata [7]) of 20%, an Activity (Mythimna separata [8]) of 100% and an Activity (Mythimna separata [9]) of 100%.
